Activity calls are given as the source filed them.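 How the source made its calls: active means IC50 at or below 5 µM; inactive means the rest.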
Biological target: Steroidogenic factor 1 (Homo sapiens) (UniProt Q13285)
Assay: dose-dependent SF-1 transcriptional inhibition – cell-based, luminescence, selectivity assay for LRH1 inverse agonist project, dose response (AID 488780)
Settings: HEK293T SF-1 5xSFRE luciferase reporter, 20 h; for fold change, <1 = inhibition: at 10 µM (top of the series)
Outline: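 Material: HEK293T with SF-1 and 5xSFRE luciferase reporter; Dosing: Nine-point dilution series, nominal top 10 µM; Incubation: 24 h bulk transfection before replating, then 20 h compound exposure; Signal: luminescence from SFRE-driven luciferase; Evaluation: IC50 from percent inhibition versus DMSO; Control set: DMSO-treated cells as normalization reference; Replicates: triplicate.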

Chain of Steroidogenic factor 1 (Homo sapiens) (Q13285 whole entry, looked up): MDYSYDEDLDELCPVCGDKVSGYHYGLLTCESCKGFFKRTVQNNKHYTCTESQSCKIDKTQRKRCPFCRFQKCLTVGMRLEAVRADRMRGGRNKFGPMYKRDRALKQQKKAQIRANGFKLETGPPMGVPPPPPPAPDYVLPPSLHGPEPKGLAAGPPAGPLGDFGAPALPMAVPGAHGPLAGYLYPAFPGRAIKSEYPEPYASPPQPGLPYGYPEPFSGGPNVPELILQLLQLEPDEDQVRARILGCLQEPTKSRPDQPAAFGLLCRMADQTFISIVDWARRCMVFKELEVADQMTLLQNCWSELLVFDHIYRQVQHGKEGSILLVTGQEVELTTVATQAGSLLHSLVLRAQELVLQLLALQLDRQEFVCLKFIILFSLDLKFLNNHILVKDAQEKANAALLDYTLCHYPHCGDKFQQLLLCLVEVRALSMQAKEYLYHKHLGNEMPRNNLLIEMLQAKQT

SMILES | fold change, <1 = inhibition | IC50
CC(C)Cn1c(=O)cc(N2CCN(c3cccc(C(F)(F)F)c3)CC2)[nH]c1=O | inactive | 
O=c1cc(N2CCN(c3cccc(Cl)n3)CC2)[nH]c(=O)n1C1CCCCC1 | inactive | 
O=c1cc(N2CCN(c3ccccc3)CC2)[nH]c(=O)n1C1CCCCC1 | inactive | 
O=c1cc(N2CCN(c3cccc(C(F)(F)F)c3)CC2)[nH]c(=O)n1C1CCCCC1 | inactive | 
CCn1c(=O)cc(N2CCN(c3cccc(C(F)(F)F)c3)CC2)[nH]c1=O | inactive | 
O=c1cc(N2CCN(Cc3ccc(Cl)cc3)CC2)[nH]c(=O)n1C1CCCCC1 | inactive | 
O=c1cc(N2CCN(c3ccccn3)CC2)[nH]c(=O)n1C1CCCCC1 | inactive | 
O=c1cc(N2CCN(c3cccc(Cl)c3Cl)CC2)[nH]c(=O)n1C1CCCCC1 | inactive | 
C=CCn1c(=O)cc(N2CCN(c3cccc(C(F)(F)F)c3)CC2)[nH]c1=O | inactive | 
Cc1cc(C)cc(N2CCN(c3cc(=O)n(C4CCCCC4)c(=O)[nH]3)CC2)c1 | inactive | 
Cn1c(=O)cc(N2CCN(c3cccc(Cl)c3)CC2)[nH]c1=O | inactive | 
O=c1cc(N2CCN(C3CCCCC3)CC2)[nH]c(=O)n1C1CCCCC1 |  | inactive
O=c1cc(N2CCN(c3nc(-c4ccccc4)ns3)CC2)[nH]c(=O)n1C1CCCCC1 | inactive | 
O=c1cc(N2CCN(c3ccnc4cc(Cl)ccc34)CC2)[nH]c(=O)n1C1CCCCC1 | inactive | 
O=c1cc(N2CCN(c3cccc(Cl)c3)CC2)[nH]c(=O)n1C1CCCCC1 |  | > 10 µM (inactive)
CCn1c(=O)cc(N2CCN(c3cccc(Cl)c3)CC2)[nH]c1=O | inactive | 
